iPSC survival up: enhancers of single-cell hiPSC survival, primary screen, ATPlite luminescence. AID 602274, 2012. hit rate 0.044% among 360,000. survival enhancement, % at 20 µM. 100% = ROCK inhibitor wells, 0% = DMSO; in the data active means survival enhancement above about 18%;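 further: cells exposed to compounds for 16 hours before the ATP read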
FAS-TE inh: FAS thioesterase domain inhibitors, primary screen, biochemical, fluorescence intensity, uHTS | Fatty acid synthase (Homo sapiens), P49327 | inhibition, % at 15 µM | recombinant FAS-TE, OMFH fluorogenic substrate, fluorescence endpoint | hit rate 0.67% among 360,000;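 active means compounds whose normalised, plate-corrected inhibition of enzyme fluorescence in the single-dose primary screen is 50% or more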;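 further: 0% = DMSO with enzyme and 100% = substrate without enzyme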
NR3A LBD binder: binders of NR3A ligand-binding domain, primary screen, biophysical, differential scanning fluorimetry, uHTS; Glutamate receptor ionotropic, NMDA 3A (GRIN3A) ligand-binding domain; NR3A LBD differential scanning fluorimetry, Tm shift; 0% = protein alone, 100% = glycine-bound protein; Tm shift relative to glycine control, % at 25 µM; hit rate 2.5% among 340,000;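 active means melting temperature shift of at least 10% of the positive control shift, at one fixed dose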
Cardio protect: cardioprotection against H2O2-induced cell death, primary screen, uHTS, H9c2 cells, ATPLite luminescence; hit rate 0.63% among 360,000; H9c2 cardiomyocytes, H2O2 injury protection, 2 h; AID 588492, 2011; protection from H2O2 cell death, % at 20 µM;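 active means compounds giving at least 50% protection of heart cells from peroxide-induced death in the single-dose screen, raw or plate-pattern-corrected value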;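 further: 0% = DMSO wells with peroxide and 100% = DMSO wells without peroxide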
SENP1 inh: human SENP1 catalytic domain inhibitors, primary screen, biochemical, FRET, uHTS | Sentrin-specific protease 1 (Homo sapiens), Q9P0U3 | recombinant SENP1 catalytic domain, CyPet-SUMO1-YPet FRET cleavage | inhibition, % at 10 µM | hit rate 0.21% among 360,000 | AID 624204, 2012;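 active means inhibition at least 30% at 10 µM, raw YFP signal under a set limit, fluorescence ratio 0.5 to 1.5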;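 further: 0% = enzyme with DMSO and 100% = no enzyme wells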
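Assay system – human recombinant His6-tagged SENP1 catalytic domain enzyme · Input – SENP1 enzyme, 20 pM final · Buffer or medium – Tris pH 8 buffer plus EDTA, NaCl, BME, BSA, NP40, catalase · Schedule – 50 min reaction at room temperature · Technique – FRET read of cyan and yellow fluorescence · Control set – no-enzyme wells low, DMSO-plus-enzyme wells high control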
Arrestin-AP2 inh: inhibitors of beta-arrestin/AP2 binding, primary screen, biochemical, GPCR trafficking, flow cytometry; beta-arrestin 1 C-terminal peptide binding to AP2 beta2-adaptin appendage (human); FITC-arrestin peptide / GST-AP2 beads; AP2 beta2 appendage carries R879A mutation; inhibition, % at 10 µM; hit rate 0.31% among 340,000; AID 504490, 2011;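 active means inhibition above a set limit, near 3 SD of compounds lacking own fluorescence, cut at about 54% in these data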;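 further: plate controls were DMSO wells for no effect and 5 µM unlabelled arrestin peptide for full effect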
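Measured by: flow cytometry, FL1 (488/535 nm); Material: AP2 appendage R879A on GSH beads; Evaluation: percent response; Timing: pre-incubation 12 min, peptide binding 1 h, room temperature; Also added: 50 nM FITC-arrestin peptide; Medium: PBS with 0.05% Tween 20 and 0.1% BSA.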
SENP1 conf: human SENP1 catalytic domain inhibitors, confirmation, biochemical, FRET endpoint, single concentration; shares compounds with SENP1 inh; recombinant SENP1, CyPet-SUMO1-YPet FRET cleavage; inhibition, % at 10 µM; hit rate 34% among 520; AID 651678, 2012; in the data active means inhibition mostly above about 35%, no sharp cut-off; inactive means mostly below about 32%;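 further: 0% = enzyme with DMSO and 100% = no enzyme control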
SENP1 kinetic: human SENP1 catalytic domain inhibitors, confirmation, biochemical, kinetic FRET, single concentration; shares compounds with SENP1 inh; recombinant SENP1, CyPet-SUMO1-YPet FRET kinetic cleavage; inhibition, % at 10 µM; hit rate 26% among 520; AID 651690, 2012; in the data active means inhibition mostly above about 32%, no sharp cut-off; inactive means mostly below about 29%;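 further: 0% = DMSO with enzyme and 100% = no enzyme substrate only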
* = called active by the depositor; nt = not tested or not shown. The list is not random: actives were taken first. Their share in the collection is about 4%.

SMILES	iPSC survival up	FAS-TE inh	NR3A LBD binder	Cardio protect	SENP1 inh	Arrestin-AP2 inh	SENP1 conf	SENP1 kinetic
COc1cc(/C=C2\SC(=Nc3c(C)n(C)n(-c4ccccc4)c3=O)NC2=O)ccc1O	4	-10	1	11	42*	-7	59*	41*
CCCCC(=O)OCC(=O)C1(O)Cc2c(O)c3c(c(O)c2C(OC2CC(NC(=O)C(F)(F)F)C(O)C(C)O2)C1)C(=O)c1c(OC)cccc1C3=O (centres undefined)	-4	1	5	-4	95*	6	27	12
Cc1cc2nc(C3CCCCC3)c(Cc3cccc(Cl)c3)n2c(C)c1Br	-1	27	nt	nt	-3	nt	nt	nt
N#Cc1c(C(F)(F)F)cc(-c2ccccc2)nc1SCCN1CCOCC1	-1	36	-10	2	33*	-1	12	9
CC(=O)Nc1cc(-c2ccc(S(C)(=O)=O)cc2)cn2c(-c3ccc(F)c(Cl)c3)cnc12	5	36	nt	19	-10	nt	nt	nt
CCOC(=O)C1=C(C)N=c2sc(=Cc3cc(Cl)c(OCC(=O)O)c(Cl)c3)c(=O)n2C1c1cccc(OC)c1 (centres undefined)	-1	40	nt	-9	52*	nt	51*	35*
COc1ccc2nc(SCC(=O)Nc3cc(C)on3)c(C#N)cc2c1	0	0	1	-1	48*	2	-37	13
COc1ccc(CN2CC(=O)N3[C@H]4c5cc(C)ccc5OC[C@@H]4[C@H](c4ccccc4)[C@]3(C)C2=O)cc1	-1	41	0	3	9	8	nt	nt
Cn1c2ccccc2c2cc(C(=O)OCC(=O)N3CC(=O)Nc4ccccc43)sc21	6	-3	-8	0	35*	-2	15	28
COc1ccc(-c2cnnc(N/N=C/c3ccc(-c4ccc([N+](=O)[O-])cc4)o3)n2)cc1	-1	-15	19*	19	36*	1	-2	9
Cc1ccc2nc(SCC(=O)Nc3ccccc3N3CCOCC3)c(C#N)cc2c1	-4	10	2	-13	33*	14	-11	-12
CC(C)[C@H](NC(=O)c1ccco1)C(=O)Nc1ccc(N2CCCCCC2)cc1	-1	-7	nt	2	0	nt	nt	nt
COC(=O)[C@@]12C[C@@H](CC(=O)NCC3CCCCC3)C(=O)N(Cc3ccc4c(c3)OCO4)C1=CCC(C)(C)C2	nt	nt	nt	nt	1	nt	nt	nt
COc1cccc2c1-c1c(O)cccc1C2=O	-1	-5	-3	18	31*	-19	42*	26
COc1ccc(-c2nc3c(C)cc(Br)cn3c2Cc2cccc(F)c2)cc1OC	3	25	nt	2	1	nt	nt	nt
COC(=O)c1cccc(NC(=O)c2ccccc2)c1	0	0	-1	-5	3	3	nt	nt
O=C(OCc1ccc(O)cc1)c1c(-c2ccsc2)oc2ccc(N3CCOCC3)cc12	-4	15	-22	18	36*	3	19	21
COc1cccc(CN2CC(C(=O)NCCCc3ccncc3)CCC2=O)c1 (centres undefined)	0	-1	3	4	0	-9	nt	nt
O=C(NC(Sc1ccc(Cl)cc1)C(=O)O)c1ccccc1 (centres undefined)	-2	-8	nt	0	2	nt	nt	nt
